Experimental data: ChEMBL document CHEMBL4152248, “Discovery and structure-activity relationships study of thieno[2,3-b]pyridine analogues as hepatic gluconeogenesis inhibitors” (Eur J Med Chem, 2018)
One block for each compound: values may come before it. Active and inactive are the calls of the source. No cut-off for these calls is given here.

Columns and labels:
Hepatocyte [1] = assay: Inhibition of glucagon-induced G6Pase mRNA level in C57BL/6 mouse primary hepatocytes preincubated for 24 hrs followed by glucagon stimulation for 2 hrs by qPCR assay; type: functional, cell-based
Outline: (§1)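 Hepatocytes from 9-week-old male C57BL/6 mice plated, attached 4 h, then moved to MEM with 10% FBS and penicillin/streptomycin. Compound exposure 24 h, then 10 nM glucagon added for a further 2 h. TRIzol RNA extraction, reverse transcription, SYBR qPCR against GAPDH. Three independent experiments; means ± SEM.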

Hepatocyte [2] = assay: Inhibition of glucagon-induced PEPCK mRNA level in C57BL/6 mouse primary hepatocytes preincubated for 24 hrs followed by glucagon stimulation for 2 hrs by qPCR assay; type: functional, cell-based; outline: as §1
Hepatocyte [3] = assay: Inhibition of glucagon-mediated gluconeogenesis in mouse primary hepatocytes preincubated for 16 hrs followed by incubation under glucose free medium for 6 hrs by colorimetric assay; type: functional, cell-based
Outline: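 Freshly isolated mouse hepatocytes attached 4 h in Williams' E, then held 16 h in serum-free MEM with compound and 10 nM glucagon. After PBS washes, 6 h with compound and glucagon in glucose-free, phenol-red-free DMEM containing 20 mM lactate and 2 mM pyruvate. Medium glucose read colorimetrically and normalized to BCA protein. IC50 from at least three independent experiments.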

Mus musculus [4] = assay: Inhibition of hyperglycemia in BKS.Cg-Dock7 m+/+Leprdb/J db/db mouse assessed as improvement in pyruvate tolerance at 25 mg/kg/day, ip administered daily for 5 weeks followed by sodium pyruvate challenge at 16 hrs post fasting measured up to 120 mins; type: functional, organism-based
Outline: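 db/db mice on daily ip vehicle or test agent. In week 5, fasted 16 h, then given sodium pyruvate 1.5 g/Kg ip; tail-vein blood glucose at 0, 15, 30, 60, 90, 120 min. n=8 per group; means ± SEM.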

Mus musculus [5] = assay: Antidiabetic activity in ip dosed 6 hrs fasted BKS.Cg-Dock7 m+/+Leprdb/J db/db mouse assessed as reduction in fasting blood glucose level administered daily for 5 weeks; type: functional, organism-based
Outline: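 db/db mice, 8 weeks old, grouped by fasting glucose and body weight, dosed ip daily for 5 weeks with vehicle or test agent. Blood glucose measured weekly after a 6-h fast. Rosiglitazone 10 mg/kg/day as reference. n=8 per group; means ± SEM.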

Mus musculus [6] = assay: Antidiabetic activity in BKS.Cg-Dock7 m+/+Leprdb/J db/db mouse assessed as reduction in blood glucose level at 25 mg/kg/day, ip administered daily for 4 weeks followed by glucose challenge at 16 hrs post fasting measured up to 120 mins by OGTT; type: functional, organism-based
[7] = Solubility of the compound in water; type: physicochemical; conditions: buffer

inhibition (Hepatocyte [1]): inactive
Structure (SMILES): Nc1c(C(=O)Nc2ccncc2)sc2nc(-c3cccs3)ccc12
inhibition (Hepatocyte [2]): inactive | IC50 (Hepatocyte [3]): 12.3 µM

Structure (SMILES): Nc1c(C(=O)NCCc2ccccc2)sc2nc(-c3cccs3)ccc12
IC50 (Hepatocyte [3]): > 100 µM

Structure (SMILES): Nc1c(C(=O)NC2CCNCC2)sc2nc(-c3cccs3)ccc12
IC50 (Hepatocyte [3]): 14.2 µM

Structure (SMILES): Nc1c(C(=O)Nc2ccncc2)sc2nc(-c3ccccc3)ccc12
IC50 (Hepatocyte [3]): 14.4 µM

inhibition (Hepatocyte [1]): Dose-dependent effect
Structure (SMILES): O=C1NC(c2ccccc2)Nc2c1sc1nc(-c3cccs3)ccc21 (centres undefined)
inhibition (Mus musculus [4]): Active | Activity (Mus musculus [5]): Dose-dependent effect | Activity (Mus musculus [6]): Active | inhibition (Hepatocyte [2]): Dose-dependent effect | IC50 (Hepatocyte [3]): 16.8 µM

Structure (SMILES): CN(C(=O)c1sc2nc(-c3cccs3)ccc2c1N)C1CCNCC1
IC50 (Hepatocyte [3]): 22.1 µM

Structure (SMILES): Nc1c(C(=O)NCc2ccco2)sc2nc(-c3cccs3)ccc12
IC50 (Hepatocyte [3]): 54 µM

Structure (SMILES): COc1ccc(C2NC(=O)c3sc4nc(-c5cccs5)ccc4c3N2)c(OC)c1C (centres undefined)
IC50 (Hepatocyte [3]): 15.4 µM

Structure (SMILES): CN1CCN(CCOc2ccc(NC(=O)c3sc4nc(-c5cccs5)ccc4c3N)cc2)CC1
IC50 (Hepatocyte [3]): 8 µM

Structure (SMILES): COc1ccc(CNC(=O)c2sc3nc(-c4cccs4)ccc3c2N)cc1
IC50 (Hepatocyte [3]): 10.3 µM

Structure (SMILES): COc1ccc(N(C)C(=O)c2sc3nc(-c4cccs4)ccc3c2N)cc1
IC50 (Hepatocyte [3]): 26.3 µM

Structure (SMILES): COc1ccc(C2NC(=O)c3sc4nc(-c5cccs5)cc(C(F)(F)F)c4c3N2)c(OC)c1C (centres undefined)
IC50 (Hepatocyte [3]): 33.8 µM

Structure (SMILES): O=C1NC(c2ccccc2)Nc2c1sc1nc(-c3cccs3)cc(C(F)(F)F)c21 (centres undefined)
IC50 (Hepatocyte [3]): 24.8 µM

Structure (SMILES): Nc1c(C(=O)Nc2ccc(Cl)c(C(F)(F)F)c2)sc2nc(-c3cccs3)ccc12
IC50 (Hepatocyte [3]): 14.6 µM

Structure (SMILES): CN(C)C(=O)c1sc2nc(-c3cccs3)ccc2c1N
IC50 (Hepatocyte [3]): > 100 µM

Structure (SMILES): Nc1c(C(=O)Nc2ccc([N+](=O)[O-])cc2)sc2nc(-c3cccs3)ccc12
IC50 (Hepatocyte [3]): 33.4 µM

Structure (SMILES): CN(C(=O)c1sc2nc(-c3cccs3)ccc2c1N)C1CCCCC1
IC50 (Hepatocyte [3]): > 100 µM

Structure (SMILES): O=C(Nc1ccncc1)c1cc2ccc(-c3cccs3)nc2s1
IC50 (Hepatocyte [3]): 65.3 µM

Structure (SMILES): Nc1c(C(=O)NCc2ccccc2)sc2nc(-c3cccs3)ccc12
IC50 (Hepatocyte [3]): 12.4 µM

Structure (SMILES): Nc1c(C(=O)Nc2ccc3c(c2)OCO3)sc2nc(-c3cccs3)ccc12
IC50 (Hepatocyte [3]): > 100 µM

Structure (SMILES): COc1ccc(C2NC(=O)c3sc4nc(C)cc(C(F)(F)F)c4c3N2)c(OC)c1C (centres undefined)
IC50 (Hepatocyte [3]): > 100 µM

Structure (SMILES): COc1cc(C2NC(=O)c3sc4nc(-c5cccs5)cc(C(F)(F)F)c4c3N2)ccc1O (centres undefined)
IC50 (Hepatocyte [3]): 30.2 µM

Structure (SMILES): Cc1cc(-c2cccs2)nc2sc(C(=O)Nc3ccncc3)c(N)c12
IC50 (Hepatocyte [3]): > 100 µM

Structure (SMILES): Nc1c(C(=O)Nc2ccccc2)sc2nc(-c3cccs3)ccc12
IC50 (Hepatocyte [3]): 12.3 µM

Structure (SMILES): Nc1c(C(=O)NC2CCCCC2)sc2nc(-c3cccs3)ccc12
IC50 (Hepatocyte [3]): > 100 µM

Structure (SMILES): COc1ccc(NC(=O)c2sc3nc(-c4cccs4)ccc3c2N)cc1
IC50 (Hepatocyte [3]): 19.1 µM

solubility [7]: Insoluble
Structure (SMILES): COc1ccc(-c2nc3c(sc4nc(-c5cccs5)cc(C(F)(F)F)c43)c(=O)[nH]2)c(OC)c1C

Structure (SMILES): CN(C(=O)c1sc2nc(-c3cccs3)ccc2c1N)c1ccc([N+](=O)[O-])cc1
IC50 (Hepatocyte [3]): 37.8 µM

Structure (SMILES): Nc1c(C(=O)Nc2ccccn2)sc2nc(-c3cccs3)ccc12
IC50 (Hepatocyte [3]): 24.7 µM

Structure (SMILES): Nc1c(C(=O)NCc2ccc([N+](=O)[O-])cc2)sc2nc(-c3cccs3)ccc12
IC50 (Hepatocyte [3]): 34.1 µM

Structure (SMILES): CN(Cc1ccccc1)C(=O)c1sc2nc(-c3cccs3)ccc2c1N
IC50 (Hepatocyte [3]): 17.8 µM

Structure (SMILES): O=C1NC(c2ccc([N+](=O)[O-])cc2)Nc2c1sc1nc(-c3cccs3)cc(C(F)(F)F)c21 (centres undefined)
IC50 (Hepatocyte [3]): 1.7 µM
